Test results published in ChEMBL document CHEMBL1130092, “Discovery of potent nonpeptide vitronectin receptor (alpha v beta 3) antagonists” (J Med Chem, 1997).
pKi: −log10 of the molar value. Bridge positions count the residues as written; N and C are the ends. Peptide text beside a SMILES is read from it.

Each molecule was assayed against Integrin alpha-V/beta-3 (Homo sapiens, UniProt P05106+P06756) (assay: Affinity for vitronectin receptor, integrin alphaV-beta3).
Sequence of Integrin alpha-V/beta-3 (P05106 27-788 limits assumed): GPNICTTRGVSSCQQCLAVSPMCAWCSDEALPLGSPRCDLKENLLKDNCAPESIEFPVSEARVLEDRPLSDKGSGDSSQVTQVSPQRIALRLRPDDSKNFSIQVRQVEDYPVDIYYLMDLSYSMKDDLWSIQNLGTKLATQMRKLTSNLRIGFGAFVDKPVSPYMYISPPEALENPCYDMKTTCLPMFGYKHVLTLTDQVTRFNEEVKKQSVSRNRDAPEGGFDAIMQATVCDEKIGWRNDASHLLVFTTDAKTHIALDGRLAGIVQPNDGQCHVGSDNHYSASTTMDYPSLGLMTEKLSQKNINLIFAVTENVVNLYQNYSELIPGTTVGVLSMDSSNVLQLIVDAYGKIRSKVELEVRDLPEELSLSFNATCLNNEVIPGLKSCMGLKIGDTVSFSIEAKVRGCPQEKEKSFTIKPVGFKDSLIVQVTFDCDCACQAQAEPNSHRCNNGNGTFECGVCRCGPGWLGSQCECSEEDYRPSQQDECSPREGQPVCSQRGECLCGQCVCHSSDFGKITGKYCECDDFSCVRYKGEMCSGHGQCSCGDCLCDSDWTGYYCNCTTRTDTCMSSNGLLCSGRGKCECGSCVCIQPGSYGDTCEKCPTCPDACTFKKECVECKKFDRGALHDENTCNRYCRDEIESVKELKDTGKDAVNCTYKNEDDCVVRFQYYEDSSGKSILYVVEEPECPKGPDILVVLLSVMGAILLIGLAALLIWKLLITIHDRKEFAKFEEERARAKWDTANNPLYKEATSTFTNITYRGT
Sequence of Integrin alpha-V/beta-3 (P06756 31-889 limits assumed): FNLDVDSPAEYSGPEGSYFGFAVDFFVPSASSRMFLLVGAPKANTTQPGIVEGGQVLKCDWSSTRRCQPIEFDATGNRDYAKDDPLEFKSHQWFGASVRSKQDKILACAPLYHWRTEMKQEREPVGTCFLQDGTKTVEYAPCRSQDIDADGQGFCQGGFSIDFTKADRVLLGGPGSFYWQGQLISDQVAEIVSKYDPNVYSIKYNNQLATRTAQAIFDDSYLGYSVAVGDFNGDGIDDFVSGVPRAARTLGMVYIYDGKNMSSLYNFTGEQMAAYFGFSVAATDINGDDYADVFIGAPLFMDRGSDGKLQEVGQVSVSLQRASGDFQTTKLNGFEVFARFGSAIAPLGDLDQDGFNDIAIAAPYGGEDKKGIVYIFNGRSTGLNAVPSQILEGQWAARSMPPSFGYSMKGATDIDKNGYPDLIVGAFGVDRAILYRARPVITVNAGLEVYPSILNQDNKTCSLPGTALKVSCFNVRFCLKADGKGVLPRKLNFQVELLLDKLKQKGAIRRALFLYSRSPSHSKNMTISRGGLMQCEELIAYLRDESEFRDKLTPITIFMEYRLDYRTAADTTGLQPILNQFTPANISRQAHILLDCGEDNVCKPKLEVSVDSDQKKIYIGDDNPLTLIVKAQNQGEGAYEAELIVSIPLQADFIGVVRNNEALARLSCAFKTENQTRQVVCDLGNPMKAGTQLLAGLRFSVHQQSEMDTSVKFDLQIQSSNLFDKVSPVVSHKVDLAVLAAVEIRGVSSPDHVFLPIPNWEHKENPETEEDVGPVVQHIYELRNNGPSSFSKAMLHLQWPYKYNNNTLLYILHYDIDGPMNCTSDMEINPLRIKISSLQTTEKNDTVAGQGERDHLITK
Sequence of Integrin alpha-V/beta-3 (P06756 891-1048 limits assumed): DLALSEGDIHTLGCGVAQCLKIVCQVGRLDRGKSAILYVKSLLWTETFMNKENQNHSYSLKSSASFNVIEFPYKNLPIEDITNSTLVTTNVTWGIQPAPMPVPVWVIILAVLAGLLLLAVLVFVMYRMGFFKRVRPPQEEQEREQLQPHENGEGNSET
Assay type: protein-complex assay
How it was run: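 Competitive radioligand binding to human αVβ3, displacing [3H]SK&F 107260; Ki values are means of two to three separate experiments.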
In the case of N=C(N)c1ccc(NC(=O)c2ccc3c(c2)CN(CCc2ccccc2)C(=O)C(CC(=O)O)N3)cc1 (stereo not given), the pKi was 4.25.
Work on CC(=O)C[C@@H]1NC(=O)[C@@H](Cc2ccccc2)NC(=O)[C@H](C(C)C)NC(=O)[C@H](CCCN=C(N)N)NC(=O)CNC1=O yielded a pKi of 8.00.
N=C(N)c1cccc(NC(=O)c2ccc3c(c2)CN(CCc2ccccc2)C(=O)C(CC(=O)O)N3)c1 (stereo not given) showed a pKi of 6.29.
For CN(C(=O)c1ccccc1)[C@@H](CCCNC(=N)N)C(=O)NCC1=CC(CC(=O)O)C(=O)N(c2ccccc2)CC1 (stereo not given in full), the pKi was 7.30.
In the case of CN1Cc2cc(C(=O)NCc3nc4ccccc4[nH]3)ccc2N[C@@H](CC(=O)O)C1=O, the pKi was 7.82.
CN1Cc2cc(C(=O)NCCc3nc4ccccc4[nH]3)ccc2NC(CC(=O)O)C1=O (stereo not given) gave a pKi of 5.96.
In the case of CN1Cc2cc(C(=O)Nc3nc4ccccc4[nH]3)ccc2NC(CC(=O)O)C1=O (stereo not given), the pKi was 5.94.
Work on CN1Cc2cc(C(=O)N3CCN(c4ccncc4)CC3)ccc2NC(CC(=O)O)C1=O (stereo not given) yielded a pKi of 6.00.
CN1Cc2cc(C(=O)NCc3nc4ccccc4[nH]3)ccc2NC(CC(=O)O)C1=O (stereo not given) gave a pKi of 7.62.
N/C1=N/CCC[C@H](N)C(=O)NCC(=O)N[C@@H](CC(=O)O)C(=O)N[C@@H](CO)C(=O)N[C@@H](Cc2ccccc2)C(=O)NCC(=O)N1 (H-RGDSFG; lactam 1-C) was tested, and the pKi was 8.00.
CN1C(=O)c2ccccc2SSc2ccccc2NC(=O)[C@H](CC(=O)O)NC(=O)CNC(=O)[C@@H]1CCCN=C(N)N [SKF-107260] showed a pKi of 8.46.

The molecules below were run against Integrin alpha-IIb/beta-3 (Homo sapiens, UniProt P05106+P08514) (assay: Affinity for platelet fibrinogen receptor, integrin alpha IIb/beta3).
Sequence of Integrin alpha-IIb/beta-3 (P05106 27-788 limits assumed): as the sequence (P05106 27-788 limits assumed) above
Sequence of Integrin alpha-IIb/beta-3 (P08514 32-887 limits assumed): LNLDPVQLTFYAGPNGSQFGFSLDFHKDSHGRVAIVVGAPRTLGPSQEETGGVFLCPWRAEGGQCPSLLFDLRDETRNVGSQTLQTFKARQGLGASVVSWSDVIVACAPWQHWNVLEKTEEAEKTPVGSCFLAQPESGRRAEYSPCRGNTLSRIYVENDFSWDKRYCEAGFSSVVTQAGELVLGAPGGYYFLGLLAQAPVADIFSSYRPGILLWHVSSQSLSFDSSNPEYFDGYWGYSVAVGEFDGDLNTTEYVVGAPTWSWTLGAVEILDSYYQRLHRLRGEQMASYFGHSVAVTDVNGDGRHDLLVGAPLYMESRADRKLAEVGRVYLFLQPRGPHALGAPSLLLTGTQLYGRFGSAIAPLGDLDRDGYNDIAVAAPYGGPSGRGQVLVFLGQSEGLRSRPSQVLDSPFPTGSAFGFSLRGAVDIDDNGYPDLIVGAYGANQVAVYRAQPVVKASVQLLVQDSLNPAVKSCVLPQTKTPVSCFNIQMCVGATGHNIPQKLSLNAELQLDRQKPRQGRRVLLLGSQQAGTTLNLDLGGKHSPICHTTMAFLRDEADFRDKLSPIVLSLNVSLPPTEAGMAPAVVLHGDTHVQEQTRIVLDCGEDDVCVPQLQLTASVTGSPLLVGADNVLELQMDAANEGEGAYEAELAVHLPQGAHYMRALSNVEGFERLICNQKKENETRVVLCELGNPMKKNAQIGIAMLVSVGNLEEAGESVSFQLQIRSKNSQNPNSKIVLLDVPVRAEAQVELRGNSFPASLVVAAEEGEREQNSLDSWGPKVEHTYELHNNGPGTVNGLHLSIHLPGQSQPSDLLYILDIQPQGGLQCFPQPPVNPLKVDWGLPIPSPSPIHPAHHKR
Sequence of Integrin alpha-IIb/beta-3 (P08514 891-1039 limits assumed): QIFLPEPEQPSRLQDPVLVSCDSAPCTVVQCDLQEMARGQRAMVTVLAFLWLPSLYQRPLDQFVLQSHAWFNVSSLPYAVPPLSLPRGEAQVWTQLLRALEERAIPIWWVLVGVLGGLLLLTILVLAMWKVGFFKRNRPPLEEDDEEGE
In the case of CC(=O)C[C@@H]1NC(=O)[C@@H](Cc2ccccc2)NC(=O)[C@H](C(C)C)NC(=O)[C@H](CCCN=C(N)N)NC(=O)CNC1=O, the pKi was 4.38.
Work on N=C(N)c1cccc(NC(=O)c2ccc3c(c2)CN(CCc2ccccc2)C(=O)C(CC(=O)O)N3)c1 (stereo not given) yielded a pKi of 5.35.
For CN1Cc2cc(C(=O)NCc3nc4ccccc4[nH]3)ccc2N[C@@H](CC(=O)O)C1=O, the pKi was 4.28.
CN1Cc2cc(C(=O)NCCc3nc4ccccc4[nH]3)ccc2NC(CC(=O)O)C1=O (stereo not given) was tested, and the pKi was < 4.30.
With CN1Cc2cc(C(=O)Nc3nc4ccccc4[nH]3)ccc2NC(CC(=O)O)C1=O (stereo not given) the pKi was < 4.30.
Work on CN1Cc2cc(C(=O)N3CCN(c4ccncc4)CC3)ccc2NC(CC(=O)O)C1=O (stereo not given) yielded a pKi of 8.10.
For CN1Cc2cc(C(=O)N3CCN(c4ccccc4)CC3)ccc2NC(CC(=O)O)C1=O (stereo not given), the pKi was < 4.00.
Molecule CN1Cc2cc(C(=O)NCc3nc4ccccc4[nH]3)ccc2NC(CC(=O)O)C1=O (stereo not given) has a pKi of 4.52.
Molecule N/C1=N/CCC[C@H](N)C(=O)NCC(=O)N[C@@H](CC(=O)O)C(=O)N[C@@H](CO)C(=O)N[C@@H](Cc2ccccc2)C(=O)NCC(=O)N1 (H-RGDSFG; lactam 1-C) has a pKi of 4.12.
